The results in this text go back to ChEMBL document CHEMBL4373727, “Thienopyrimidinone Derivatives That Inhibit Bacterial tRNA (Guanine37-N1)-Methyltransferase (TrmD) by Restructuring the Active Site with a Tyrosine-Flipping Mechanism” (J Med Chem, 2019).

Assay [1] has as its target T1, tRNA (guanine-N(1)-)-methyltransferase (Pseudomonas aeruginosa (strain ATCC 15692 / DSM 22644 / CIP 104116 / JCM14847 / LMG 12228 / 1C / PRS 101 / PAO1), UniProt Q9HXQ1).
T1 sequence (Q9HXQ1 whole entry): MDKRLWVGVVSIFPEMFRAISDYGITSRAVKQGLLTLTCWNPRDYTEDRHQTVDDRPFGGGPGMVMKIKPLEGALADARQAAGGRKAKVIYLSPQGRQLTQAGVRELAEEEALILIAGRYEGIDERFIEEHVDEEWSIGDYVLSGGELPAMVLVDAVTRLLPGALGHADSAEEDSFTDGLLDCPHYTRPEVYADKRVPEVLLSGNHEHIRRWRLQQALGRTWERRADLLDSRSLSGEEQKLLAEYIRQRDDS
Description: Inhibition of Pseudomonas aeruginosa tRNA (guanine(37)-N1)-methyltransferase (Leu5 to Asp25 residues) expressed in Escherichia coli BL21 (DE3) Rosetta T1R cells assessed as reduction in S-adenosyl-L-homocysteine production preincubated for 15 mins followed by 1.5 uM of tRNALeu(CAG) substrate and SAM addition and measured after 45 mins by MTase-Glo assay. The gist of the method:
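MTase-Glo luminescence assay. 8 nM TrmD preincubated 15 min at ambient temperature with serially diluted inhibitor (0–500 μM) in 50 mM Tris-HCl pH 8.0, 80 mM NaCl, 1 mM MgCl2, 0.5 mM DTT, 0.01% Triton X-100. Reaction with 2 μM SAM and tRNALeu(CAG), 45 min at 37 °C. Detection 30 min in the dark, SAH read against a standard curve. IC50 by nonlinear regression. Two independent experiments in duplicate.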

Assay [2] relates to Staphylococcus aureus. The experiment in a line: Antibacterial activity against methicillin-resistant Staphylococcus aureus ATCC 43300 at 100 uM incubated for 24 hrs. The format is functional, organism-based. The gist of the method:
(§1)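 Single-concentration growth screen: 100 μM test compound with log-phase bacteria at about 5×10^5 cells/mL. Incubation 24 h at 37 °C. Growth read by OD600 and given as percent of untreated control. MRSA was grown in cation-adjusted Mueller–Hinton broth. M. smegmatis was grown in complete Middlebrook 7H9. Ampicillin and kanamycin served as positive controls.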

The test system of another assay is Enterococcus faecalis. Description: Antibacterial activity against Enterococcus faecalis ATCC 51299 at 100 uM incubated for 24 hrs. The format is functional, organism-based. The procedure, abridged: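 Single-concentration screen in brain heart infusion broth. Log-phase cells at ~5×10^5 cells/mL were grown with 100 μM compound for 24 h at 37 °C. Growth was read as OD600 and expressed as a percentage of untreated wells. DMSO and blank controls were included.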

Another assay relates to Streptococcus pneumoniae. The experiment in a line: Antibacterial activity against Streptococcus pneumoniae ATCC 49619 at 100 uM incubated for 24 hrs. The format is functional, organism-based. The gist of the method:
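Single 100 μM screen in MH medium with 3% defibrinated sheep blood at 37 °C under 5% CO2, ~5×10^5 cells/mL, 24 h.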

Assay [3] deals with Mycolicibacterium smegmatis. Description: Antibacterial activity against Mycolicibacterium smegmatis MC2 155 at 100 uM incubated for 24 hrs. The format is functional, organism-based. The gist of the method:
as §1

Assay [4] deals with Mycobacterium tuberculosis. The experiment in a line: Antibacterial activity against Mycobacterium tuberculosis ATCC 27294 at 100 uM incubated for 7 days. The format is functional, organism-based.
The next assay has as its system Pseudomonas aeruginosa. The experiment in a line: Antibacterial activity against Pseudomonas aeruginosa PA14 incubated for 24 hrs by serial broth microdilution method. The format is functional, organism-based. The gist of the method: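 Log-phase cultures from four colonies grown overnight at 37 °C, inoculated at ~5×10^5 cells/mL in cation-adjusted Mueller–Hinton broth with serially diluted compound. Grown 24 h at 37 °C, then OD600 read. MIC50/MIC90 are the concentrations giving 50%/90% growth inhibition relative to drug-free controls. Two independent experiments in duplicate.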

The test system of the next assay is Escherichia coli. Description: Bactericidal activity against Escherichia coli BW25113 assessed as reduction in CFU at 1 to 4 times MIC90 incubated for 24 hrs. The format is functional, organism-based.
The test system of assay [5] is Staphylococcus aureus. The experiment in a line: Bactericidal activity against methicillin-resistant Staphylococcus aureus ATCC 43300 assessed as reduction in CFU at 1 to 4 times MIC90 incubated for 24 hrs. The format is functional. The settings on record: ATCC 43300, 24 h, read-out: MBC99.9.
Assay [6] concerns the target T1, tRNA (guanine-N(1)-)-methyltransferase. The experiment in a line: Binding affinity to Pseudomonas aeruginosa tRNA (guanine(37)-N1)-methyltransferase (Leu5 to Asp25 residues) expressed in Escherichia coli BL21 (DE3) Rosetta T1R cells by surface plasmon resonance assay. The procedure, abridged:
(§2)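 SPR at 25 °C. His-tagged TrmD (50 μg/mL) captured on an anti-His antibody surface (about 2200 RU), with a blank reference cell. Buffer: 50 mM Tris-HCl pH 8, 150 mM NaCl, 1 mM MgCl2, 1 mM DTT, 0.05% Tween-20. Analyte in 2-fold dilutions, injected lowest to highest at 30 μL/min, 30 s contact, 240 s dissociation. KD from steady-state affinity fit.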

Assay [7] has as its target T2, tRNA (guanine-N(1)-)-methyltransferase (Staphylococcus aureus (strain NCTC 8325 / PS 47), UniProt Q2FZ43).
T2 sequence (Q2FZ43 whole entry): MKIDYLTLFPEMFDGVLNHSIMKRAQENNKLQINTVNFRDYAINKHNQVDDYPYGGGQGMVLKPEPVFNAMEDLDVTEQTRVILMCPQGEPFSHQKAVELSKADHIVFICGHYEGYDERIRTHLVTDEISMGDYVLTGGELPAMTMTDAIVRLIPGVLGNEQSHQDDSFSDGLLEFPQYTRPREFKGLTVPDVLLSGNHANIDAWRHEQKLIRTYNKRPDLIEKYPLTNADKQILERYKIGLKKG
The experiment in a line: Binding affinity to full length Staphylococcus aureus tRNA (guanine(37)-N1)-methyltransferase expressed in Escherichia coli BL21 (DE3) by surface plasmon resonance assay. The procedure, abridged: as §2

Assay [8] addresses T3, tRNA (guanine-N(1)-)-methyltransferase (Mycobacterium tuberculosis (strain ATCC 25618 / H37Rv)) (UniProt P9WFY7).
T3 sequence (whole entry): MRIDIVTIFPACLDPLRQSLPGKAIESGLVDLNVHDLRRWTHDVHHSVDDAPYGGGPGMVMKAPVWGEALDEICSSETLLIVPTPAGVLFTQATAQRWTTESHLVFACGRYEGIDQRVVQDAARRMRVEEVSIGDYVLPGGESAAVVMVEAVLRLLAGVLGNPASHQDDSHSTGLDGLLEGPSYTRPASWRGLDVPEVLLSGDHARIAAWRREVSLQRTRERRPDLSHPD
The experiment in a line: Binding affinity to full length Mycobacterium tuberculosis tRNA (guanine(37)-N1)-methyltransferase expressed in Escherichia coli BL21 (DE3) assessed as association rate constant by surface plasmon resonance assay. The gist of the method: as §2

In assay [9] the target is T4, tRNA (guanine-N(1)-)-methyltransferase (Staphylococcus aureus (strain NCTC 8325 / PS 47)) (UniProt Q2FZ43).
T4 sequence (whole entry): T2 sequence (Q2FZ43 whole entry)
Description: Binding affinity to full length Staphylococcus aureus tRNA (guanine(37)-N1)-methyltransferase expressed in Escherichia coli BL21 (DE3) assessed as association rate constant by surface plasmon resonance assay. The procedure, abridged: as §2

Assay [10] deals with T4, tRNA (guanine-N(1)-)-methyltransferase (Staphylococcus aureus (strain NCTC 8325 / PS 47)). Description: Binding affinity to full length Staphylococcus aureus tRNA (guanine(37)-N1)-methyltransferase expressed in Escherichia coli BL21 (DE3) assessed as dissociation rate constant by surface plasmon resonance assay. The gist of the method:
as §2

Values after ≈ are worked out from the molar mass of the structure shown. Active and inactive are the calls of the source. No cut-off for these calls is given here.

On to `CCCCCCCCCCNCc1ccc(CNC(=O)c2csc3nc[nH]c(=O)c23)cc1`, for which the IC50 in [1] was 25 nM. The outcome (in the assay with Staphylococcus aureus [2]; in the assay with Enterococcus faecalis; in the assay with Streptococcus pneumoniae; in assay [3]; in [4]) was Active. Besides, the MIC50 entry with Pseudomonas aeruginosa was “inactive”. For the same molecule, the MIC90 entry in the assay with Pseudomonas aeruginosa was “inactive”. Also, in the assay with Escherichia coli, the MBC99.9 entry was “inactive”. In addition, in the assay with Staphylococcus aureus [5], the MBC worked out at 34 µM (≈ 15.5 µg/mL).

Take `CCCCCCCCNCc1ccc(CNC(=O)c2csc3nc[nH]c(=O)c23)cc1`: the IC50 in assay [1] worked out at 24 nM. Further, the values for the Kd in assay [6] and in assay [7] were 1.6 nM and 3100 nM, respectively. The Ka in assay [8] was determined as 645000 M⁻¹ s⁻¹; in assay [9], 2.94e+06 M⁻¹ s⁻¹. Moreover, the Kdiss in [10] is 9.15 s⁻¹. Moreover, the result (with Staphylococcus aureus [2]; with Enterococcus faecalis; with Streptococcus pneumoniae; in [3]; in assay [4]) was Active. Moreover, the MIC50 entry with Pseudomonas aeruginosa was “inactive”. Also, in the assay on Pseudomonas aeruginosa, the MIC90 result was “inactive”. The MBC99.9 entry in the assay with Escherichia coli is “inactive”. Also, the MBC with Staphylococcus aureus [5] stood at 54 µM (≈ 23 µg/mL).

Turning to `NC1CCN(Cc2ccc(CNC(=O)c3csc4nc[nH]c(=O)c34)cc2)CC1`, the IC50 in assay [1] amounted to 180 nM. Besides, the Kd in [6] is 91 nM; in assay [7], 27500 nM. The figures for the Ka in assay [8] and in assay [9] were 20100 M⁻¹ s⁻¹ and 59900 M⁻¹ s⁻¹, respectively. Besides, the Kdiss in [10] was found to be 1.65 s⁻¹. Besides, the result (with Staphylococcus aureus [2]; in the assay on Enterococcus faecalis; in the assay on Streptococcus pneumoniae; in assay [3]; in assay [4]) was inactive.
